Source: PubChem BioAssay (several laboratories)
PDI turbidity: inhibitors of human PDI, primary screen, biochemical, turbidity, single point, plate reader; Protein disulfide-isomerase (Homo sapiens), P07237; PDI insulin aggregation turbidity, A650, 90 min; inhibition, % at 10 µM; actives 0.052% (n = 350,000); AID 588391, 2011;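 active = mean inhibition across replicates of 30% or more, whatever share of single replicates reach that level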
VIM-2 inhibitor: VIM-2 metallo-beta-lactamase inhibitors, primary screen, biochemical, epi-absorbance readout, Pseudomonas aeruginosa enzyme; actives 0.89% (n = 290,000); inhibition, % at 5.6 µM; purified VIM-2, nitrocefin hydrolysis, epi-absorbance fluorescence; AID 1527, 2009;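 active = inhibition above the mean of all tested compounds plus 3 SD, cutoff set per screening run, cut at about 7.5% in these data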;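 note: red hydrolysis product quenches plate fluorescence so inhibitors raise well fluorescence; 0% = enzyme with DMSO and 100% = DMSO without enzyme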
PvdQ inh: P. aeruginosa PvdQ acylase inhibitors, primary screen, biochemical, fluorescence, plate reader and imaging, single point | PvdQ acylase [Pseudomonas aeruginosa LESB58] | purified PvdQ acylase | inhibition, % at 10 µM | actives 0.063% (n = 340,000) | AID 488965, 2010; in the data active = inhibition above about 30%, passing the limit was not always enough;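 note: 0% = vehicle neutral wells and 100% = reference inhibitor wells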
PglD inh: C. jejuni PglD acetyltransferase inhibitors, primary screen, biochemical, DTNB colorimetric, single point; UDP-N-acetylbacillosamine N-acetyltransferase PglD (Campylobacter jejuni); purified PglD enzyme, DTNB colorimetric CoA detection; inhibition, % at 12.5 µM; actives 0.098% (n = 360,000); in the data active = inhibition above about 16%, passing the limit was not always enough
IMP-1 inh: IMP-1 metallo-beta-lactamase inhibitors, primary screen, biochemical, epi-absorbance readout, Pseudomonas aeruginosa enzyme. metallo-beta-lactamase IMP-1 (Pseudomonas aeruginosa). inhibition, % at 5.6 µM. actives 0.45% (n = 290,000). AID 1556, 2009. purified IMP-1, nitrocefin hydrolysis, epi-absorbance fluorescence;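 active = inhibition above the mean plus 3 SD of all compounds in the same screening run, cut at about 4.5% in these data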;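 note: 0% = IMP-1 with DMSO and 100% = DMSO wells lacking enzyme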
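System: purified recombinant IMP-1 beta-lactamase. Medium: Zinc- and detergent-supplemented HEPES buffer, pH 7.1. Compound: one 5.6 µM dose […]. Schedule: 15 min preincubation plus 25 min reaction at 25 °C. Technique: Epi-absorbance fluorescence, 480 nm excitation, 530 nm emission.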
ERp5 inh: inhibitors of ERp5-driven insulin aggregation, primary screen, biochemical, turbidity, absorbance 650 nm, single point. inhibition, % at 9.99 µM. 90 min. Protein disulfide-isomerase A6 (Homo sapiens), Q15084. actives 0.05% (n = 350,000). AID 651711, 2012;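 active = mean replicate inhibition above about 25%, with every replicate also reaching it, limit read from the data, passing the limit was not always enough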
Target sequence (Q15084 whole entry, looked up): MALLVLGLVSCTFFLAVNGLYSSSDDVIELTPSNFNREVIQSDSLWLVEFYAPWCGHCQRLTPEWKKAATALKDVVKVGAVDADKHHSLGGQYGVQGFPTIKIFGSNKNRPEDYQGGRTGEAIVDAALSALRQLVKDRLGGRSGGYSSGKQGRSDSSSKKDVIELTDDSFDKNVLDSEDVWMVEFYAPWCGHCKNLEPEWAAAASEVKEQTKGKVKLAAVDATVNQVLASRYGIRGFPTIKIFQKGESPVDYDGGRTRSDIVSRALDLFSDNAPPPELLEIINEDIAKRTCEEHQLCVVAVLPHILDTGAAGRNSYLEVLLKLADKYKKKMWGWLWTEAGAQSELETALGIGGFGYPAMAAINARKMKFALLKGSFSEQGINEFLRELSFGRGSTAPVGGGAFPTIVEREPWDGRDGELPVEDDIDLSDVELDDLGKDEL
An asterisk follows results filed as active; · = no result shown. Rows were chosen to be rich in hits. Some 1% of all compounds tested hit in one or more screens of this group.

SMILES	PDI turbidity	VIM-2 inhibitor	PvdQ inh	PglD inh	IMP-1 inh	ERp5 inh
C[C@H](CO)N1C[C@H](C)[C@H](CN(C)Cc2cncnc2)Oc2ncc(-c3cccc(C#N)c3)cc2C1=O	·	·	·	-0.7	·	52.3*
COc1ccc(NC(=O)Nc2ccc3c(c2)C(=O)N([C@@H](C)CO)C[C@H](C)[C@H](CN(C)S(=O)(=O)c2ccc(C)cc2)OCCCC[C@H](C)O3)cc1	·	·	·	0.3	·	-1.6
CC(C)CC#Cc1ccc([C@H]2[C@H](CO)N3C(=O)CN(C(=O)c4ccc5c(c4)OCO5)C[C@@H]23)cc1	·	·	·	·	·	1.1
CN(C)c1ccc(/C=C/c2cc[n+](C)cc2)cc1	-6.9	-2.3	-7.5	·	-4.6	·
C[C@H](CO)N1C[C@H](C)[C@H](CN(C)S(=O)(=O)c2ccc(F)cc2)Oc2ccc(NC(=O)Cc3ccccc3)cc2CC1=O	·	·	·	-0.6	·	-2.1
S=c1[nH]nc(-c2ccc(Cl)cc2)n1Cc1ccccc1	-5.1	-1.7	-1.3	2.3	-3.2	-0.5
Cc1nn2c(N3CCCC3)c3c(nc2c1-c1ccccc1)CCC3	4.5	3.8	·	-0.5	0.0	-5.8
Cc1ccc(OCCC(=O)OCC(=O)c2c(N)n(C)c(=O)n(C)c2=O)cc1	7.0	·	15.0	4.0	·	-4.0
O=C(NCC1CC1)c1cc([N+](=O)[O-])cc([N+](=O)[O-])c1	-1.9	-1.4	67.9*	·	0.0	1.9
CO[C@@H]1CN(C)C(=O)c2ccc(NC(=O)C3CC3)cc2OC[C@H](C)N(C(=O)c2ccccn2)C[C@H]1C	·	·	·	-0.4	·	8.2
CCN(CC)C(=O)CSc1nnc(-c2cc3ccccc3cc2O)n1CC	2.0	10.5*	-4.4	-7.5	-2.4	·
Cn1c2ccc(F)cc2c2nnc(SCC(=O)Nc3cccc(O)c3)nc21	2.3	8.8*	2.5	-4.4	1.1	4.1
C[C@H]1CN([C@@H](C)CO)C(=O)Cc2cc(NC(=O)C3CCCCC3)ccc2O[C@H]1CN(C)CC1CC1	·	·	·	-3.0	·	-5.2
COc1cccc(C2/C(=C(/O)c3ccccc3)C(=O)C(=O)N2Cc2ccco2)c1 (stereo unspecified)	4.5	-0.3	-7.1	-1.7	-3.1	0.4
COc1ccc(NC(=O)Nc2ccc3c(c2)C(=O)N([C@H](C)CO)C[C@H](C)[C@@H](CN(C)C(=O)C2CCCCC2)OCCCC[C@H](C)O3)cc1	·	·	·	-0.5	·	29.6*
CN(C)CCOc1ncnc2c1oc1ccccc12	-5.5	3.4	0.9	3.0	0.7	·
CCOC(=O)C1CCN(c2c(NCCCN(C)C3CCCCC3)c(=O)c2=O)CC1	34.3*	0.1	-1.7	0.2	-2.7	-1.0
CCCN1CCN(CCCNC(=O)c2cc3c(=O)[nH]c4ccc(C)cc4c3s2)CC1	-1.0	6.3	-6.8	·	-3.7	-2.6
Cc1cc(C)n(-c2ccc(C(=O)OCC(=O)c3ccc(Br)s3)cc2)n1	-1.8	4.3	-16.2	0.3	9.1*	·
O=C1/C(=C/c2cccs2)CCC/C1=C\c1cccs1	5.4	-2.3	-6.2	-2.3	5.6*	0.8
C[C@H](CO)N1C[C@H](C)[C@@H](CN(C)C(=O)Nc2ccc(C(F)(F)F)cc2)Oc2ccc(NC(=O)Cn3cnnn3)cc2CC1=O	·	·	·	17.6*	·	1.2
COc1cccc(S(=O)(=O)N2C[C@@H]3N[C@H](C2)C3c2ccc(/C=C/c3ccccc3)cc2)c1 (stereo partly specified)	·	·	·	·	·	1.0
CCOc1ccc(S(=O)(=O)Nc2cc(SCC(=O)O)c(O)c3ccccc23)cc1	3.1	10.2*	10.5	7.1	3.8	0.5
Cc1ccc(C)c(CSc2nnc([C@@H]3CCCN3)o2)c1	-8.9	2.6	-12.1	-7.9	5.0*	-1.1
O=C(Nc1ccc(Cl)cc1)N[C@@H]1CC[C@H](CCn2cc(C3(O)CCCC3)nn2)O[C@@H]1CO	·	·	·	-0.6	·	-5.8
SMILES	PDI turbidity	VIM-2 inhibitor	PvdQ inh	PglD inh	IMP-1 inh	ERp5 inh
O=C(CSc1nc2nc(-c3cccs3)cc(C(F)(F)F)c2c(=O)[nH]1)NCc1ccco1	0.8	8.1*	-9.1	-0.5	-3.4	·
O=C(C[C@H]1C[C@@H]2c3cc(NC(=O)C4CCC4)ccc3O[C@@H]2[C@H](CO)O1)NCC(F)(F)F	·	·	·	0.0	·	43.0*
CCOC(=O)c1cc2c(=O)n3cccc(C)c3nc2n(CC(C)C)c1=NC(=O)c1ccco1	-4.2	5.2	0.2	-3.9	-0.6	2.6
FC(F)(F)c1ccccc1-n1c(-c2ccco2)n[nH]c1=S	-1.0	9.9*	-16.1	-3.9	-1.5	8.3
CNC(=O)C[C@@H]1CC[C@@H]2[C@H](COC[C@H](O)CN2Cc2ccc(Cl)c(Cl)c2)O1	·	·	·	3.2	·	·
COc1ccc(OC)c(Nc2cc(C)c3ccccc3n2)c1	-3.1	0.3	-21.4	1.7	-0.2	0.3
CCOc1ccc(C2=Nn3c(nnc3-c3ccco3)SC2)cc1	3.5	2.3	-14.7	-0.7	-3.1	·
COc1ccc(-c2n[nH]c(=S)n2Cc2ccccc2)cc1	-3.7	9.2*	5.7	-0.9	-2.2	-0.5
Cc1ccc(S(=O)(=O)N(C)C[C@H]2Oc3ccc(NC(=O)Cc4ccccc4)cc3CC(=O)N([C@@H](C)CO)C[C@@H]2C)cc1	·	·	·	-75.3	·	-0.6
C[C@H]1CN([C@@H](C)CO)C(=O)Cc2cc(NC(=O)Nc3cccc4ccccc34)ccc2O[C@H]1CN(C)Cc1ccc(C(F)(F)F)cc1	·	·	·	2.4	·	69.0*
CN1CCC2(CC1)Nc1nc(SCc3ccc(Cl)cc3)nn1C1=C2CN(C)CC1	-2.4	9.5*	-6.7	-15.8	-0.3	·
Cc1nc(SCC(=O)NCc2ccco2)c2c3c(sc2n1)CCCC3	-0.7	1.4	-10.0	-1.7	-3.5	·
Cc1ccc(Nc2cc(C)nc(-c3ccccc3O)n2)cc1	17.4	-7.6	2.5	0.1	-5.9	·
Cc1ccc(-c2cc(C(F)(F)F)n3nc(C(=O)N4CCN5CCCC5C4)cc3n2)cc1 (stereo unspecified)	-42.6	10.2*	5.7	-1.8	-0.4	1.5
O=CC1=C(c2ccccc2)Oc2ccccc2O1	-2.4	-1.9	81.6*	2.0	-0.9	1.5
COC(=O)c1ccc(NC(=S)N2CCCC2)cc1	3.4	0.7	41.6*	·	0.7	-2.6
S=c1nc(-c2ccc(Cl)cc2)[nH][nH]1	7.2	-2.8	-5.4	-5.7	-3.6	-0.3
CCN(CC)CCCOc1nc(C)nc2c1oc1ccccc12	4.7	31.3*	-14.1	-6.2	0.6	·
O=C(/C=C/c1ccccc1)c1ccccn1	5.4	9.1*	-10.5	-5.1	-1.3	·
c1csc(C2=Nn3c(nnc3-c3ccncc3)SC2)c1	3.2	0.7	-9.6	3.5	-3.3	·
